Results reported in ChEMBL document CHEMBL1121831 (1981).
pIC50: −log10 of the molar value.

Experiments:
[1] = biological target: T1, Dihydrofolate reductase (Mus musculus) (UniProt P00375); experiment: Affinity for mammalian (L1210 mouse leukemia) dihydrofolate reductase
T1 sequence (whole entry): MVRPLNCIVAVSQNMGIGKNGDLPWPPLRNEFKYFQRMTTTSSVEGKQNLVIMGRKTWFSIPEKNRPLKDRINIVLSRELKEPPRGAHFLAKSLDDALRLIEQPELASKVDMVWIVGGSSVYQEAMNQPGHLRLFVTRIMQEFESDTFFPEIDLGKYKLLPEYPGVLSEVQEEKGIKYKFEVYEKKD
How it was run: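 Partially purified DHFR from L1210 cells, diluted 8-fold in 0.1 M KH2PO4 (pH 6.2) with 0.1% BSA and 1 mM NADPH, then held on ice 5 min. Competition with [3H]MTX over serial 5-fold dilutions starting from a 6 μM solution, 5 min at 0 °C. Unbound ligand removed with Norite charcoal and the supernatant counted; ID50 (50% drop in bound label) read from a logit-log plot.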

CCRF-CEM (Homo sapiens) = experiment: Percent inhibition of human lymphoblastic leukemia cell growth (48h) at 10 uM
[2] = biological target: Dihydrofolate reductase (Lactobacillus casei) (UniProt P00381); experiment: Affinity for partially purified bacterial (Lactobacillus casei) dihydrofolate reductase; settings: Lacticaseibacillus casei
Chain of Dihydrofolate reductase (Lactobacillus casei) (P00381 whole entry): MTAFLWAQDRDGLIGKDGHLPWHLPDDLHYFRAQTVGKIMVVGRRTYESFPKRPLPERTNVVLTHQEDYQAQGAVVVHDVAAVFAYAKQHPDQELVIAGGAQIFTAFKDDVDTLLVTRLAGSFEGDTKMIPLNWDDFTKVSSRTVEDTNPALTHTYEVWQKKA

CCRF-CEM [3] = experiment: Compound was tested for the inhibition of growth of human lymphoblastic leukemia cells (CEM); format: functional; settings: read-out: ID50 (the source's name)
How it was run: (§1)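 CEM human lymphoblastic and L1210 murine leukemia cells were grown in culture with drug for 48 h, at concentrations up to 10 μM. The read-out was growth inhibition, given as ID50 or, where ID50 was not reached, as percent inhibition at 10 μM. Values are averages of triplicate experiments.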

L1210 [4] = experiment: Compound was tested for the inhibition of growth of murine leukemia cells (L1210); format: functional; settings: Mus musculus, read-out: ID50 (the source's name); how it was run: as §1
[5] = biological target: Dihydrofolate reductase (Lactobacillus casei) (UniProt P00381); experiment: Compound is evaluated for binding to Lactobacillus casei dihydrofolate reductase using kinetic assay; settings: Lacticaseibacillus casei
CCRF-CEM [6] = experiment: Compound is tested for the inhibition of growth of human lymphoblastic leukemia cells (CEM); format: functional; settings: read-out: ID50 (the source's name); how it was run: as §1
L1210 [7] = experiment: Compound is evaluated for activity against L1210 leukemia in mice, at dose 160 mg/kg; format: functional, Mus musculus
How it was run: (§2)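 B6D2F1 mice were inoculated ip with 10^5 L1210 cells on day 0. Test agents were given ip on days 1, 4 and 7 in 10% Tween 80 or a 1:1:8 emulphor-ethanol-water suspension; MTX was given ip as the disodium salt in water. Groups were mostly five mice. Read-out was median survival of treated vs control mice (days) and % increase in life span.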

Mus musculus [8] = experiment: Compound is evaluated for activity against L1210 leukemia in mice, at dose 160 mg/kg expressed as T/C=13/9; format: functional; how it was run: as §2
Mus musculus [9] = experiment: Compound is evaluated for activity against L1210 leukemia in mice, at dose 80 mg/kg expressed as T/C=11/9; format: functional; how it was run: as §2
[10] = biological target: T1, Dihydrofolate reductase (Mus musculus); experiment: Compound is evaluated for binding to L1210 mouse leukemia cells dihydrofolate reductase using ligand-binding assay
L1210 [11] = experiment: Compound is evaluated for activity against L1210 leukemia in mice, at dose 80 mg/kg; format: functional, Mus musculus; how it was run: as §2
L1210 [12] = experiment: Compound is evaluated for increase in life span against L1210 leukemia in mice, at dose 80 mg/kg; format: functional; settings: Mus musculus
How it was run: (§3)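 B6D2F1 mice were inoculated ip with 10⁵ L1210 cells on day 0. Drug was given ip on days 1, 4 and 7 (q3d) as a suspension in 10% Tween 80 or 1:1:8 emulphor–ethanol–water, or as the disodium salt in water. The read-out was median survival of treated versus control mice (T/C, days), expressed as % increase in life span.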

L1210 [13] = experiment: Compound is tested for the inhibition of growth of murine leukemia cells (L1210); format: functional; settings: Mus musculus, read-out: ID50 (the source's name); how it was run: as §1
L1210 [14] = experiment: Compound is evaluated for increase in life span against L1210 leukemia in mice, at dose 160 mg/kg; format: functional; settings: Mus musculus; how it was run: as §3
RBL-1 [15] = experiment: Compound was tested for the inhibition of growth of rat basophilic leukemia (RBL) cells; format: functional; settings: read-out: ID50 (the source's name)
L1210 [16] = experiment: Compound is evaluated for percent increase in against L1210 leukemia in mice, at dose 30 mg/kg; format: functional; settings: Mus musculus, L1210, dose 30 mg/kg; how it was run: as §3
Mus musculus [17] = experiment: Compound is evaluated for activity against L1210 leukemia in mice, at dose 60 mg/kg expressed as T/C=18/9; format: functional; how it was run: as §2
Mus musculus [18] = experiment: Compound is evaluated for activity against L1210 leukemia in mice, at dose 15 mg/kg expressed as T/C=15.5/9; format: functional; how it was run: as §2
Mus musculus [19] = experiment: Compound is evaluated for activity against L1210 leukemia in mice, at dose 30 mg/kg expressed as T/C=16.5/9; format: functional; how it was run: as §2
L1210 [20] = experiment: Compound is evaluated for percent increase in against L1210 leukemia in mice, at dose 15 mg/kg; format: functional; settings: Mus musculus; how it was run: as §3
RBL-1 [21] = experiment: Compound is tested for the inhibition of growth of rat basophilic leukemia (RBL)cells; format: functional; settings: read-out: ID50 (the source's name)

CC(NC(=O)CCC(NC(=O)c1ccc(N(C)Cc2cnc3nc(N)nc(N)c3n2)cc1)C(=O)NC(C)c1ccccc1)c1ccccc1 (configuration not stated)
ID50 [1]: 0.011 µM | inhibition at 10 µM (CCRF-CEM (Homo sapiens)): 25% | ID50 [2]: 0.31 µM | pIC50 (CCRF-CEM [3]): < 5.00 | pIC50 (L1210 [4]): < 5.00

CN(Cc1cnc2nc(N)nc(N)c2n1)c1ccc(C(=O)NC(CCC(=O)NCc2ccc(Cl)cc2)C(=O)NCc2ccc(Cl)cc2)cc1 (configuration not stated)
ID50 [5]: 2.3 µM | pIC50 (CCRF-CEM [6]): < 5.00 | MTX equivalent (L1210 [7]): 130 mg/kg | Median T/C (Mus musculus [8]): 13 days | Median T/C (Mus musculus [9]): 11 days | ID50 [10]: 0.18 µM | MTX equivalent (L1210 [11]): 65 mg/kg | ILS at 80 mg/kg (L1210 [12]): 22% | pIC50 (L1210 [13]): 5.18 | ILS at 160 mg/kg (L1210 [14]): 44%

CN(Cc1cnc2nc(N)nc(N)c2n1)c1ccc(C(=O)NC(CCC(=O)NC23CC4CC(CC(C4)C2)C3)C(=O)NC23CC4CC(CC(C4)C2)C3)cc1 (configuration not stated)
pIC50 (RBL-1 [15]): 5.80 | inhibition at 10 µM (CCRF-CEM (Homo sapiens)): 38% | ID50 [5]: 6.3 µM | pIC50 (CCRF-CEM [3]): < 5.00 | ID50 [10]: 3.1 µM | pIC50 (L1210 [4]): 5.47

CN(Cc1cnc2nc(N)nc(N)c2n1)c1ccc(C(=O)NC(CCC(=O)N2CCCCC2)C(=O)N2CCCCC2)cc1 (configuration not stated)
ID50 [5]: 0.25 µM | ID50 [10]: 0.012 µM | pIC50 (L1210 [13]): < 5.00

CN(Cc1cnc2nc(N)nc(N)c2n1)c1ccc(C(=O)N[C@@H](CCC(=O)O)C(=O)O)cc1 [METHOTREXATE]
ILS at 30 mg/kg (L1210 [16]): 83% | pIC50 (CCRF-CEM [6]): 8.52 | Median T/C (Mus musculus [17]): 18 days | Median T/C (Mus musculus [18]): 15.5 days | pIC50 (L1210 [13]): 8.00 | Median T/C (Mus musculus [19]): 16.5 days | ILS at 15 mg/kg (L1210 [20]): 72% | pIC50 (RBL-1 [21]): 8.52
